In publication PMC10957407 (Food Chemistry: X, 2024):
≈ marks a conversion by molar mass, not a printed value.

Experiments:
[1] = tested on: 1-F12; experiment: icELISA with mAb 1-F12; assay type: binding, Balb/c mice; details: for CR: CR%=IC50 6-GG/IC50 test compound x100%
Procedure, shortened: (§1)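 Ascites-derived mAbs (caprylic acid–ammonium sulfate purified) from female Balb/c mice immunized with hapten–BSA. Plates coated with hapten–OVA in carbonate buffer (0.5 mol L−1, pH 9.6), blocked with 5% skim milk, washed with PBST, and detected with goat anti-mouse IgG-HRP; reaction stopped with 2 mol L−1 H2SO4. Analyte stocks (1 mg/mL, 70% methanol) were diluted in 10% methanol-PBS. IC50 values were fitted, and cross-reactivity was calculated for capsaicinoids, gingerol derivatives and eight other compounds.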

[2] = tested on: 1-G12; experiment: icELISA with mAb 1-G12; assay type: binding, Balb/c mice; details: for CR: CR%=IC50 6-GG/IC50 test compound x100%
Procedure, shortened: as §1

[3] = tested on: 1-D6; experiment: icELISA with mAb 1-D6; assay type: binding, Balb/c mice; details: for CR: CR%=IC50 6-GG/IC50 test compound x100%
Procedure, shortened: as §1

[4] = tested on: 2-LD2; experiment: icELISA with mAb 2-LD2; assay type: binding
[5] = tested on: 3-LD3; experiment: icELISA with mAb 3-LD3; assay type: binding
[6] = tested on: 4-AT4; experiment: icELISA with mAb 4-AT4; assay type: binding
[7] = tested on: 5-3H1; experiment: icELISA with mAb 5-3H1; assay type: binding
[8] = tested on: 5-D8; experiment: icELISA with mAb 5-D8; assay type: binding
[9] = tested on: 6-AT6; experiment: icELISA with mAb 6-AT6; assay type: binding
[10] = mAb 1-D6, specific evaluation (Table 1, Fig. 3C)
[11] = mAb 1-F12, specific evaluation (Table 1, Fig. 3B)
[12] = mAb 1-G12, specific evaluation (Table 1, Fig. 3D)

In the case of `COc1cc(/C=C/C(=O)O)ccc1O` [Ferulic acid], the CR ([1]; mAb 1-F12) is reported as <12.66%, the CR ([2]; mAb 1-G12) is reported as <14.01% and the IC50 [3, 10] is reported as 1927.36 ng/mL (≈ 9.93 µM). It also gave a CR ([3]; mAb 1-D6) of 3.07%.
With `CCCCC[C@H](O)CC(=O)CCc1ccc(O)c(OC)c1` [Hapten 6-GG, 6-gingerol] the IC50 ([1]; coating antigen Hapten 1-OVA, mAb 1-F12) was 506.23 ng/mL (≈ 1.72 µM), the IC50 ([1]; coating antigen Hapten 2-OVA, mAb 1-F12) was >4000 ng/mL and the IC50 ([1]; coating antigen Hapten 3-OVA, mAb 1-F12) was >4000 ng/mL. For the same molecule, the IC50 ([1]; coating antigen Hapten 4-OVA, mAb 1-F12) was 401.26 ng/mL (≈ 1.36 µM), the IC50 ([1]; coating antigen Hapten 5-OVA, mAb 1-F12 (optimal combination)) was 122.83 ng/mL and the IC50 ([1]; coating antigen Hapten 6-OVA, mAb 1-F12) was 631.69 ng/mL (≈ 2.15 µM). For the same molecule, the IC50 [1, 11] was 506.23 ng/mL (≈ 1.72 µM), the CR ([1]; mAb 1-F12) was 100.00% and the IC50 ([2]; coating antigen Hapten 1-OVA, mAb 1-G12) was 560.59 ng/mL (≈ 1.9 µM). The IC50 ([2]; coating antigen Hapten 2-OVA, mAb 1-G12) was >4000 ng/mL, the IC50 ([2]; coating antigen Hapten 3-OVA, mAb 1-G12) was >4000 ng/mL and the IC50 ([2]; coating antigen Hapten 4-OVA, mAb 1-G12) was 410.84 ng/mL (≈ 1.4 µM). The IC50 ([2]; coating antigen Hapten 5-OVA, mAb 1-G12) was 195.53 ng/mL (≈ 0.664 µM), the IC50 ([2]; coating antigen Hapten 6-OVA, mAb 1-G12) was 284.44 ng/mL (≈ 0.966 µM) and the IC50 [2, 12] was 560.59 ng/mL (≈ 1.9 µM). The CR ([2]; mAb 1-G12) was 100.00%, the IC50 ([3]; coating antigen Hapten 1-OVA, mAb 1-D6) was 59.17 ng/mL (≈ 0.201 µM) and the IC50 ([3]; coating antigen Hapten 2-OVA, mAb 1-D6) was 1147.33 ng/mL (≈ 3.9 µM). It also gave an IC50 ([3]; coating antigen Hapten 3-OVA, mAb 1-D6) of 27.78 ng/mL (≈ 0.0944 µM), an IC50 ([3]; coating antigen Hapten 4-OVA, mAb 1-D6) of 297.53 ng/mL (≈ 1.01 µM) and an IC50 ([3]; coating antigen Hapten 5-OVA, mAb 1-D6) of 132.86 ng/mL (≈ 0.451 µM). It also gave an IC50 ([3]; coating antigen Hapten 6-OVA, mAb 1-D6) of 150.56 ng/mL (≈ 0.511 µM), an IC50 [3, 10] of 59.17 ng/mL (≈ 0.201 µM) and a CR ([3]; mAb 1-D6) of 100.00%. The IC50 ([4]; coating antigen Hapten 1-OVA) was 24.79 ng/mL (≈ 0.0842 µM), the IC50 ([4]; coating antigen Hapten 2-OVA) was 1436.16 ng/mL (≈ 4.88 µM) and the IC50 ([4]; coating antigen Hapten 3-OVA) was 1.78 ng/mL (≈ 0.00605 µM). The IC50 ([4]; coating antigen Hapten 4-OVA) was 1.01 ng/mL (≈ 0.00343 µM), the IC50 ([5]; coating antigen Hapten 2-OVA) was 1821.65 ng/mL (≈ 6.19 µM) and the IC50 ([5]; coating antigen Hapten 3-OVA) was 2182.32 ng/mL (≈ 7.41 µM). The IC50 ([5]; coating antigen Hapten 4-OVA) was 271.08 ng/mL (≈ 0.921 µM), the IC50 ([6]; coating antigen Hapten 1-OVA) was 4.93 ng/mL (≈ 0.0167 µM) and the IC50 ([6]; coating antigen Hapten 2-OVA) was >4000 ng/mL. The IC50 ([6]; coating antigen Hapten 3-OVA) was >4000 ng/mL, the IC50 ([6]; coating antigen Hapten 4-OVA) was >4000 ng/mL and the IC50 ([6]; coating antigen Hapten 5-OVA) was 481.65 ng/mL (≈ 1.64 µM). The IC50 ([7]; coating antigen Hapten 1-OVA) was 38.97 ng/mL (≈ 0.132 µM), the IC50 ([7]; coating antigen Hapten 2-OVA) was >4000 ng/mL and the IC50 ([7]; coating antigen Hapten 3-OVA) was >4000 ng/mL. It also gave an IC50 ([7]; coating antigen Hapten 4-OVA) of 1062.82 ng/mL (≈ 3.61 µM), an IC50 ([7]; coating antigen Hapten 5-OVA) of 670.41 ng/mL (≈ 2.28 µM) and an IC50 ([8]; coating antigen Hapten 1-OVA) of 23.28 ng/mL (≈ 0.0791 µM). The IC50 ([8]; coating antigen Hapten 2-OVA) was >4000 ng/mL, the IC50 ([8]; coating antigen Hapten 3-OVA) was >4000 ng/mL and the IC50 ([8]; coating antigen Hapten 4-OVA) was 1030.07 ng/mL (≈ 3.5 µM). The IC50 ([8]; coating antigen Hapten 5-OVA) was 1036.51 ng/mL (≈ 3.52 µM), the IC50 ([9]; coating antigen Hapten 1-OVA) was >4000 ng/mL and the IC50 ([9]; coating antigen Hapten 2-OVA) was >4000 ng/mL. For the same molecule, the IC50 ([9]; coating antigen Hapten 3-OVA) was >4000 ng/mL, the IC50 ([9]; coating antigen Hapten 4-OVA) was >4000 ng/mL and the IC50 ([9]; coating antigen Hapten 5-OVA) was 425.62 ng/mL (≈ 1.45 µM). For the same molecule, the IC50 ([9]; coating antigen Hapten 6-OVA) was >4000 ng/mL.
With `COc1ccc(/C=C/C(=O)O)cc1O` [IsoFerulic acid] the IC50 [1, 11] was >4000 ng/mL, the CR ([1]; mAb 1-F12) was <12.66% and the IC50 [2, 12] was >4000 ng/mL. The CR ([2]; mAb 1-G12) was <14.01%, the IC50 [3, 10] was 2128.07 ng/mL (≈ 11 µM) and the CR ([3]; mAb 1-D6) was 2.78%.
`COc1cc(/C=C/C(=O)O)ccc1O` [Trans-Ferulic acid] was tested, and the IC50 [1, 11] was >4000 ng/mL, the CR ([1]; mAb 1-F12) was <12.66% and the IC50 [2, 12] was >4000 ng/mL. The CR ([2]; mAb 1-G12) was <14.01%, the IC50 [3, 10] was >4000 ng/mL and the CR ([3]; mAb 1-D6) was <1.48%.
For `COc1cc(C(=O)O)ccc1O` [Vanillic acid], the IC50 [1, 11] was >4000 ng/mL, the CR ([1]; mAb 1-F12) was <12.66% and the IC50 [2, 12] was >4000 ng/mL. The CR ([2]; mAb 1-G12) was <14.01%, the IC50 [3, 10] was 1717.20 ng/mL (≈ 10.2 µM) and the CR ([3]; mAb 1-D6) was 3.45%.
In the case of `COc1cc(C=O)ccc1O` [Vanillin], the IC50 [1, 11] is reported as >4000 ng/mL, the CR ([1]; mAb 1-F12) is reported as <12.66% and the IC50 [2, 12] is reported as >4000 ng/mL. For the same molecule, the CR ([2]; mAb 1-G12) was <14.01%, the IC50 [3, 10] was 1981.61 ng/mL (≈ 13 µM) and the CR ([3]; mAb 1-D6) was 2.99%.
